Laboratory results from ChEMBL document CHEMBL1144398, “Structure-based design, parallel synthesis, structure-activity relationship, and molecular modeling studies of thiocarbamates, new potent non-nucleoside HIV-1 reverse transcriptase inhibitor isosteres of phenethylthiazolylthiourea derivatives” (J Med Chem, 2005).

Tests used:
[1] = test system: MT4; assay: Cytotoxic concentration required to reduce the viability of mock infected MT-4 cells determined by MTT method; format: functional; conditions: Homo sapiens
How it was run: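 Viability of mock-infected MT-4 cells, assayed in parallel with the antiviral test, read by MTT. CC50 is the concentration that lowers viability by 50%. Values are means of three separate experiments, with variation among triplicates under 10%. The highest concentration tested was 100 µM.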

[2] = test system: MT4; assay: Ratio of CC50 to that of EC50 determined in MT-4 cells; format: functional
How it was run: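 Selectivity index, calculated as CC50/EC50. CC50 came from MTT viability of mock-infected MT-4 cells and EC50 from MTT-read protection of HIV-1-infected MT-4 cells from cytopathogenicity, with both run in parallel. Values are means of three experiments.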

[3] = test system: MT4; assay: Effective concentration require to protect MT-4 cells from human immunodeficiency virus type 1 induced cytopathogenicity was determined by MTT method; format: functional, cell-based
How it was run: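 MT-4 cells infected with HIV-1, with test compounds added. Protection from virus-induced cytopathogenicity was read by MTT. EC50 is the concentration giving 50% protection. Values are means of three separate experiments, with variation among triplicates under 10%. Trovirdine served as the reference.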

Compound | CC50 [1] [µM] | SI [2] | EC50 [3] [µM]
O=C1C2CC=CCC2C(=O)N1CCOC(=S)Nc1ccc(Cl)cc1 (configuration not stated) | > 100 | >10.6 | 9.4
COc1ccccc1/N=C(/S)OCCN1C(=O)c2ccccc2C1=O | > 100 | >17.9 | 5.6
COC(=O)c1ccccc1/N=C(/S)OCCN1C(=O)c2ccccc2C1=O | 45 | – | > 45
COC(=O)c1ccccc1/N=C(/S)OCCNC(=O)c1ccccc1C(=O)O | > 100 | – | > 100
CC(C)c1ccc(NC(=S)OCCNC(=O)c2ccccc2C(=O)O)cc1 | > 100 | >27 | 3.7
CCOc1ccc(NC(=S)OCCN2C(=O)c3ccccc3C2=O)cc1 | > 100 | >14.3 | 7
CC(CO/C(S)=N\c1ccc(Cl)cc1)NC(=O)c1ccccc1C(=O)O (configuration not stated) | > 100 | >20 | 5
N#Cc1ccc(/N=C(/S)OCCNC(=O)c2ccccc2C(=O)O)cc1 | > 100 | >1000 | 0.1
CCN(CC)c1ccc(NC(=S)OCCN2C(=O)c3ccccc3C2=O)cc1 | > 100 | >71 | 1.4
CC(CN1C(=O)c2ccccc2C1=O)O/C(S)=N/c1ccc(Cl)cc1 (configuration not stated) | > 100 | >58.8 | 1.7
Cc1cccc2c1C(=O)N(CCO/C(S)=N/c1ccc(Cl)cc1)C2=O | > 100 | >2000 | 0.05
COC(=O)c1cccc(NC(=S)OCCN2C(=O)c3ccccc3C2=O)c1 | > 100 | >4.8 | 21
O=C(O)c1ccccc1C(=O)NCCO/C(S)=N\c1ccc(Br)cc1 | > 100 | >1000 | 0.1
COc1cccc(NC(=S)OCCN2C(=O)c3ccccc3C2=O)c1 | > 100 | >25 | 4
Cc1cccc(NC(=S)OCCN2C(=O)c3ccccc3C2=O)c1 | > 100 | >66.7 | 1.5
CC(C)c1ccccc1/N=C(/S)OCCN1C(=O)c2ccccc2C1=O | > 100 | >2.3 | 43
COC(=O)c1cccc(NC(=S)OCCNC(=O)c2ccccc2C(=O)O)c1 | > 100 | – | > 100
O=C1c2ccccc2C(=O)N1CCOC(=S)Nc1ccccc1Cl | > 100 | >5.9 | 17
CCOC(=O)c1ccc(NC(=S)OCCN2C(=O)c3ccccc3C2=O)cc1 | > 100 | >4.3 | 23
Cc1cccc2c1C(=O)N(CCO/C(S)=N/c1ccc([N+](=O)[O-])cc1)C2=O | 71 | 1014 | 0.07
CSc1cccc(NC(=S)OCCNC(=O)c2ccccc2C(=O)O)c1 | > 100 | >9.1 | 11
Cc1ccccc1/N=C(/S)OCCNC(=O)c1ccccc1C(=O)O | > 100 | >3.7 | 27
CN(C)c1ccc(NC(=S)OCCN2C(=O)c3ccccc3C2=O)cc1 | > 100 | >167 | 0.6

Compound | CC50 [1] [µM] | SI [2] | EC50 [3] [µM]
O=C1CCC(=O)N1CCOC(=S)Nc1ccc(Cl)cc1 | > 100 | >42 | 2.4
Cc1ccc(OC(=S)OCCN2C(=O)c3ccccc3C2=O)cc1 | > 100 | – | > 100
O=C(Nc1ccc([N+](=O)[O-])cc1)OCCN1C(=O)c2ccccc2C1=O | > 100 | >200 | 0.5
Cc1ccc(/N=C(/S)OC(C)CNC(=O)c2ccccc2C(=O)O)cc1 (configuration not stated) | > 100 | >2.4 | 41
O=C1c2ccccc2C(=O)N1CCOC(=S)NC1CCCCC1 | > 100 | >333 | 0.3
COc1ccccc1/N=C(/S)OCCNC(=O)c1ccccc1C(=O)O | > 100 | >1.5 | 65
CCOc1ccc(NC(=S)OCCNC(=O)c2ccccc2C(=O)O)cc1 | > 100 | 50 | 2
O=C(O)c1ccccc1C(=O)NCCO/C(S)=N\c1ccccc1[N+](=O)[O-] | > 100 | – | > 100
CC(=O)c1ccc(NC(=S)OCCN2C(=O)c3ccccc3C2=O)cc1 | > 100 | >714 | 0.14
O=C1c2ccccc2C(=O)N1CCOC(=S)Nc1cccc([N+](=O)[O-])c1 | > 100 | >167 | 0.6
Cc1ccc(/N=C(\S)OC(C)CN2C(=O)c3ccccc3C2=O)cc1 (configuration not stated) | > 100 | >2.1 | 48
CC(C)c1ccc(NC(=S)OCCN2C(=O)c3ccccc3C2=O)cc1 | 94 | 2350 | 0.04
O=C(O)c1ccccc1C(=O)NCCO/C(S)=N\c1ccc(Cl)cc1 | > 100 | >1000 | 0.1
O=C(O)c1ccccc1C(=O)NCCO/C(S)=N\c1ccccc1 | > 100 | >33.3 | 3
CC(CN1C(=O)c2ccccc2C1=O)O/C(S)=N/c1ccc(C#N)cc1 (configuration not stated) | > 100 | >2.7 | 36
O=C1c2ccccc2C(=O)N1CCOC(=S)Nc1cccc(Cl)c1 | > 100 | >50 | 2
O=C(O)c1ccccc1C(=O)NCCO/C(S)=N\c1ccc(F)cc1 | > 100 | >400 | 0.25
O=C1c2ccccc2C(=O)N1CCO/C(S)=N\c1ccccc1[N+](=O)[O-] | > 100 | – | > 100
O=C(O)c1ccccc1C(=O)NCCO/C(S)=N\c1ccc([N+](=O)[O-])cc1 | > 100 | >333 | 0.3
O=C1C2C3C=CC(C3)C2C(=O)N1CCOC(=S)Nc1ccc([N+](=O)[O-])cc1 (configuration not stated) | > 100 | – | > 100
O=C1c2ccccc2C(=O)N1CCOC(=S)Nc1ccc(C(F)(F)F)cc1 | > 100 | >2500 | 0.04
O=C1c2ccccc2C(=O)N1CCCOC(=S)Nc1ccccc1 | > 100 | – | > 100
Cc1ccc(NC(=S)OCCNC(=O)c2ccccc2C(=O)O)cc1 | > 100 | >250 | 0.4

Compound | CC50 [1] [µM] | SI [2] | EC50 [3] [µM]
O=C1c2ccccc2C(=O)N1CCO/C(S)=N\c1ccccc1F | > 100 | >33 | 3
COc1ccc(NC(=S)OCCNC(=O)c2ccccc2C(=O)O)cc1 | > 100 | >500 | 0.2
O=C(O)c1ccccc1C(=O)NCCO/C(S)=N\c1ccccc1F | > 100 | >200 | 0.5
O=C1C2CC=CCC2C(=O)N1CCOC(=S)Nc1ccc(Br)cc1 (configuration not stated) | > 100 | >43 | 2.3
COc1cccc(NC(=S)OCCNC(=O)c2ccccc2C(=O)O)c1 | > 100 | >38.5 | 2.6
Cc1ccc2c(c1)C(=O)N(CCO/C(S)=N/c1ccc([N+](=O)[O-])cc1)C2=O | 80 | >8000 | 0.01
CSc1cccc(NC(=S)OCCN2C(=O)c3ccccc3C2=O)c1 | > 100 | >14.3 | 7
COc1ccc(NC(=S)OCCN2C(=O)c3ccccc3C2=O)cc1 | > 100 | >3333 | 0.03
O=C1c2ccccc2C(=O)N1CCOC(=S)Nc1cccc2ccccc12 | > 100 | >15.4 | 6.5
O=C1c2ccccc2C(=O)N1CCCOC(=S)Nc1ccc([N+](=O)[O-])cc1 | ≥ 100 | >=5.3 | 19
O=C1c2ccccc2C(=O)N1CCOC(=S)Nc1ccccc1Br | > 100 | >7.1 | 14
CCc1ccc(NC(=S)OCCN2C(=O)c3ccccc3C2=O)cc1 | > 100 | >1250 | 0.08
Cc1cccc(NC(=S)OCCNC(=O)c2ccccc2C(=O)O)c1 | > 100 | >20 | 5
O=C(O)c1ccccc1C(=O)NCCO/C(S)=N\c1ccc(OCc2ccccc2)cc1 | > 100 | >200 | 0.5
O=C1c2ccccc2C(=O)N1COC(=S)Nc1ccc([N+](=O)[O-])cc1 | 23 | – | > 23
O=C1c2ccccc2C(=O)N1CCOC(=S)Oc1ccc(Cl)cc1 | > 100 | – | > 100
CC(CN1C(=O)c2ccccc2C1=O)O/C(S)=N/c1ccc(Br)cc1 (configuration not stated) | > 100 | >43.5 | 2.3
Cc1ccccc1/N=C(/S)OCCN1C(=O)c2ccccc2C1=O | > 100 | >27 | 3.7
CC(CO/C(S)=N\c1ccc([N+](=O)[O-])cc1)NC(=O)c1ccccc1C(=O)O (configuration not stated) | > 100 | >7.7 | 13
CCc1ccc(NC(=S)OCCNC(=O)c2ccccc2C(=O)O)cc1 | > 100 | >333 | 0.3
CC(CO/C(S)=N/c1ccc([N+](=O)[O-])cc1)N1C(=O)c2ccccc2C1=O (configuration not stated) | > 100 | >167 | 0.6
O=C1c2ccccc2C(=O)N1CCO/C(S)=N\c1ccccc1C(F)(F)F | > 100 | >1.5 | 65
CC(COC(=S)Nc1ccc(Cl)cc1)N1C(=O)c2ccccc2C1=O (configuration not stated) | 44 | 880 | 0.05
